Measurements as given in article PMC3728731 (Chemmedchem, 2013).
Several values for one entry are separate records, joined by “and”; a condition that tells them apart may be missing. Identical values can stand only once.

Tests used:
HsGSK3β = HsGSK3β (Homo sapiens, UniProt P49841); assay: HsGSK3β radiometric Flashplate assay; assay type: biochemical
TbGSK3 [1] = molecular target: T1, TbGSK3 (Trypanosoma brucei brucei, UniProt Q388M1); assay: Mechanism of inhibition of TbGSK3; assay type: biochemical; conditions: for mechanism of inhibition: versus ATP, saturating GSP2
T1 sequence (Q388M1 1-352): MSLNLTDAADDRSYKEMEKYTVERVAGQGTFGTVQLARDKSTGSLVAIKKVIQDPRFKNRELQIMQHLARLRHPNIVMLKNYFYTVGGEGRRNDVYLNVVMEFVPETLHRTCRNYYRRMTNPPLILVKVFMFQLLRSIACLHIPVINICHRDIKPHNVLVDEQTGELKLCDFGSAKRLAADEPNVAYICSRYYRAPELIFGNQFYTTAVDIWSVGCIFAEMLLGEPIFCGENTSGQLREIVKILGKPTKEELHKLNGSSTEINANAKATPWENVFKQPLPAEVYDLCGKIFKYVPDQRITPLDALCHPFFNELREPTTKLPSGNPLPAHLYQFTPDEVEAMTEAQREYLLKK
How it was run: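 Rates (CPM) measured at 10 test-compound concentrations × four ATP concentrations, GSP2 phosphopeptide saturating. Lineweaver–Burk plots examined for competitive, mixed or uncompetitive patterns; apparent K_i calculated.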

TbGSK3 [2] = molecular target: T1, TbGSK3; assay: TbGSK3 radiometric Flashplate potency assay; assay type: biochemical; conditions: for IC50: IC50 TbGSK3, Flashplate, 1 μM ATP (<KM); for fold less active than 8 against TbGSK3: compared with compound 8
How it was run: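 Radiometric streptavidin Flashplate capture of biotinylated phosphoproduct. MBP-fused short TbGSK3 (2.5 nM), 1 μM biotinylated GSP2, 1 μM ATP plus 3.7 KBq [γ-³³P]ATP/well. 10-point titration, 30 μM–0.3 nM final, 1% DMSO. IC50 by four-parameter fit; ligand efficiency = [−RT ln(IC50)]/heavy-atom count.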

CDK2-Cyclin A = CDK2-Cyclin A (Homo sapiens, UniProt P24941); assay: Mammalian kinase selectivity panel; assay type: biochemical; conditions: read-out: inhibition of CDK2
How it was run: (§1)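 Run by the University of Dundee DSTT mammalian panel, which then held 76 kinases. Test compound screened in duplicate at 10 μM. Each kinase assayed with ATP below its apparent K_M for ATP.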

76 mammalian kinases = assay: Mammalian kinase selectivity panel, whole panel; assay type: biochemical; conditions: 10 μM
[3] = test system: MRC5 (human lung fibroblast) cells; assay: MRC5 proliferation assay; assay type: cell-based; conditions: T. brucei versus MRC5
How it was run: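 MRC5 human lung fibroblasts, 2×10³ cells/well, grown in MEM with 10% foetal bovine serum. Test compound from 50 μM to 0.5 nM. Incubated 69 h at 37 °C, 5% CO₂. Resazurin added (50 μM final), then a further 4 h under the same conditions. Read by fluorescence.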

GSK3 = GSK3 (Homo sapiens, UniProt P49841); assay: Mammalian kinase selectivity panel; assay type: biochemical; conditions: read-out: inhibition of GSK3
Chain of GSK3 (P49841 whole entry): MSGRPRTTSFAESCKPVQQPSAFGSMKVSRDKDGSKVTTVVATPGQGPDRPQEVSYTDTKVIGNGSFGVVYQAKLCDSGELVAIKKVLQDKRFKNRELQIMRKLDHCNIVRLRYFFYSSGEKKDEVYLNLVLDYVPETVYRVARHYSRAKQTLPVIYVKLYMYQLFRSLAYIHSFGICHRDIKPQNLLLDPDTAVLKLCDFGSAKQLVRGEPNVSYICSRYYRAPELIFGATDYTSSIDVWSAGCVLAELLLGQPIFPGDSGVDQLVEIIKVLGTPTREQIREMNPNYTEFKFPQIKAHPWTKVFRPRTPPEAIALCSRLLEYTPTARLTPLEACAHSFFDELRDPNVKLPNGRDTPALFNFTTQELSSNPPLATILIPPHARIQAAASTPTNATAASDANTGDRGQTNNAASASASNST
How it was run: as §1

Chain of HsGSK3β (P49841 whole entry): as above

Row | IC50 (HsGSK3β) [nM] | IC50 (TbGSK3 [2]) | fold less active than 8 against TbGSK3 (TbGSK3 [2]) | Structure (SMILES) | other results
1 | 5 | 20 nM |  | Nc1nc(Nc2ccccc2)sc1C(=O)c1c(F)cccc1F [Compound 14, (4-Amino-2-(phenylamino)thiazol-5-yl)(2,6-difluorophenyl)methanone] | Ki (TbGSK3 [1]): 50 ± 10 nM; mechanism of inhibition (TbGSK3 [1]): ATP-competitive
2 | 2000 | 400 nM |  | COc1cccc(OC)c1C(=O)c1sc(Nc2ccccc2)nc1N [Compound 15, (4-Amino-2-(phenylamino)thiazol-5-yl)(2,6-dimethoxyphenyl)methanone] | fold less active than 14 against TbGSK3 (TbGSK3 [2]; compared with compound 14): over 10 fold
3 | 5 | 100 nM |  | Nc1nc(Nc2ccccc2)sc1C(=O)c1cccc(Br)c1 [Compound 16, (4-Amino-2-(phenylamino)thiazol-5-yl)(3-bromophenyl)methanone] | 
4 | 200 | 200 nM | approximately 10 fold | Cc1cccc(C)c1Nc1nc(N)c(C(=O)c2ccccc2)s1 [Compound 17, (4-Amino-2-((2,6-dimethylphenyl)amino)thiazol-5-yl)(phenyl)methanone] | 
5 | 2 | 60 nM |  | Cc1ccc(Nc2nc(N)c(C(=O)c3ccccc3)s2)cc1C [Compound 18, (4-Amino-2-((3,4-dimethylphenyl)amino)thiazol-5-yl)(phenyl)methanone] | 
6 | 2 | 190 nM and 200 nM | sixfold | Nc1nc(NC2CCCCC2)sc1C(=O)c1ccccc1 [Compound 19, (4-Amino-2-(cyclohexylamino)thiazol-5-yl)(phenyl)methanone] | Ki (TbGSK3 [1]): 250 ± 30 nM; mechanism of inhibition (TbGSK3 [1]): ATP-competitive
7 | 20 | 700 nM |  | Nc1nc(NCC2CCCCC2)sc1C(=O)c1ccccc1 [Compound 20, (4-Amino-2-((cyclohexylmethyl)amino)thiazol-5-yl)(phenyl)methanone] | 
8 | 3 | 500 nM |  | Nc1nc(NCCc2ccccc2)sc1C(=O)c1ccccc1 [Compound 21, (4-Amino-2-(phenethylamino)thiazol-5-yl)(phenyl)methanone] | 
9 |  | 12000 nM | ~300 fold | CC(C)(C)C(=O)c1sc(NC2CCCCC2)nc1N [Compound 22, 1-(4-Amino-2-(cyclohexylamino)thiazol-5-yl)-2,2-dimethylpropan-1-one] | inhibition at 10 µM (CDK2-Cyclin A): > 70%; kinases of the panel inhibited at the >90 % level (76 mammalian kinases): did not inhibit any kinase at the >90 % level; selectivity over the human MRC5 cell line [3]: > 150 fold; inhibition at 10 µM (GSK3): > 70%
